Assay results reported in ChEMBL document CHEMBL2177069, “Novel peptidomimetic compounds containing redox active chalcogens and quinones as potential anticancer agents” (Eur J Med Chem, 2012).
pIC50: −log10 of the molar value.

Assays:
OVCAR-4 = test: Cytotoxicity against human OVCAR4 cells; format: functional
OVCAR-3 = test: Cytotoxicity against human OVCAR3 cells; format: functional
Hs-578T = test: Cytotoxicity against human Hs578T cells; format: functional
Saccharomyces cerevisiae [1] = test: Growth inhibition of SOD1-deficient Saccharomyces cerevisiae YJR104C mutant at 20 ug/disc after 24 to 48 hrs by agar diffusion assay; format: functional; settings: read-out: DIZ
Method in brief: (§1)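 S. cerevisiae deletion mutants or wild type grown on YPD, seeded into liquid agar medium at an optical density of 0.1. 6 mm paper discs soaked with methanolic compound solution were placed on the plates and incubated at 30 °C. Growth was checked after 1 and 2 days, and the inhibition zone diameter was recorded in mm.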

SK-OV-3 = test: Cytotoxicity against human SKOV3 cells; format: functional
A-431 = test: Cytotoxicity against human A431 cells after 24 hrs by MTT assay; format: functional, cell-based; settings: A-431, 24 h
Method in brief: (§2)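 MTT assay. Cells were seeded at 50,000 cells/mL in medium with 10% fetal calf serum and grown for two days at 37 °C, 10% CO2. Serial dilutions of compound were then added for 24 h. MTT was added (final 0.5 mg/mL) for 2 h, and the formazan was pelleted, washed, dissolved in isopropanol with 0.4% HCl and read at 590 nm. IC50 is the concentration giving 50% of untreated-control absorbance, taken from dose-response curves; mean of two parallel experiments.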

BT-549 = test: Cytotoxicity against human BT549 cells; format: functional
UO-31 = test: Cytotoxicity against human UO31 cells; format: functional
Saccharomyces cerevisiae [2] = test: Growth inhibition of UFD2-deficient Saccharomyces cerevisiae YDL190C mutant at 20 ug/disc after 24 to 48 hrs by agar diffusion assay; format: functional; settings: read-out: DIZ; method in brief: as §1
A549 = test: Cytotoxicity against human A549 cells; format: functional
Malme-3M = test: Cytotoxicity against human MALME-3M cells; format: functional
SF-268 = test: Cytotoxicity against human SF268 cells; format: functional
HUVEC = test: Cytotoxicity against human HUVEC cells after 24 hrs by MTT assay; format: cell-based; method in brief: as §2
MOLT-4 = test: Cytotoxicity against human MOLT4 cells; format: functional
NCI-H226 = test: Cytotoxicity against human NCI-H226 cells; format: functional
SF-539 = test: Cytotoxicity against human SF539 cells; format: functional
RXF 393 = test: Cytotoxicity against human RXF393 cells; format: functional
Saccharomyces cerevisiae [3] = test: Growth inhibition of COX17-deficient Saccharomyces cerevisiae YLL009C mutant at 20 ug/disc after 24 to 48 hrs by agar diffusion assay; format: functional; settings: read-out: DIZ; method in brief: as §1
Saccharomyces cerevisiae [4] = test: Growth inhibition of SOD2-deficient Saccharomyces cerevisiae YHR008C mutant at 20 ug/disc 24 to 48 hrs by agar diffusion assay; format: functional; settings: read-out: DIZ; method in brief: as §1
CAKI-1 = test: Cytotoxicity against human Caki1 cells; format: functional
KM12 = test: Cytotoxicity against human KM12 cells; format: functional
Saccharomyces cerevisiae [5] = test: Growth inhibition of WSC4-deficient Saccharomyces cerevisiae YHL028W mutant at 20 ug/disc 24 to 48 hrs by agar diffusion assay; format: functional; settings: read-out: DIZ; method in brief: as §1
HOP-92 = test: Cytotoxicity against human HOP92 cells; format: functional
PC-3 = test: Cytotoxicity against human PC3 cells; format: functional
HCC 2998 = test: Cytotoxicity against human HCC2998 cells; format: functional
Saccharomyces cerevisiae [6] = test: Growth inhibition of POS5-deficient Saccharomyces cerevisiae YPL188W mutant at 20 ug/disc after 24 to 48 hrs by agar diffusion assay; format: functional; settings: read-out: DIZ; method in brief: as §1
NCI-H522 = test: Cytotoxicity against human NCI-H522 cells; format: functional
ACHN = test: Cytotoxicity against human ACHN cells; format: functional
Saccharomyces cerevisiae [7] = test: Growth inhibition of RCK1-deficient Saccharomyces cerevisiae YGL158W mutant at 20 ug/disc after 24 to 48 hrs by agar diffusion assay; format: functional; settings: read-out: DIZ; method in brief: as §1
NCI-H460 = test: Cytotoxicity against human NCI-H460 cells; format: functional
OVCAR-8 = test: Cytotoxicity against human OVCAR8 cells; format: functional
MCF7 = test: Cytotoxicity against human MCF7 cells; format: functional

Work on CC1=C([Se]CC(OC(=O)[C@@H](CO)NC(=O)OC(C)(C)C)C(=O)NCCCCCC(=O)OCc2ccccc2)C(=O)c2ccccc2C1=O (stereo partly drawn) yielded a GI50 (OVCAR-4) of 1.55 µM, an LC50 (OVCAR-4) of 5.37 µM and a TGI (OVCAR-4; read-out: pTGI (converted)) of 2.88 µM. The GI50 (OVCAR-3) was 1.78 µM, the LC50 (OVCAR-3) was 5.62 µM and the TGI (OVCAR-3; read-out: pTGI (converted)) was 3.16 µM. The GI50 (Hs-578T) was 2 µM, the LC50 (Hs-578T) was > 100 µM and the TGI (Hs-578T; read-out: pTGI (converted)) was 4.68 µM. It also gave a zone of inhibition at 20 µg/disc (Saccharomyces cerevisiae [1]) of 17 mm, a GI50 (SK-OV-3) of 1.29 µM and an LC50 (SK-OV-3) of 5.13 µM. The TGI (SK-OV-3; read-out: pTGI (converted)) was 2.57 µM, the pIC50 (A-431) was 5.40 and the GI50 (BT-549) was 1.74 µM. The LC50 (BT-549) was 5.62 µM, the TGI (BT-549; read-out: pTGI (converted)) was 3.09 µM and the GI50 (UO-31) was 1.55 µM. For the same compound, the LC50 (UO-31) was 5.89 µM, the TGI (UO-31; read-out: pTGI (converted)) was 3.02 µM and the zone of inhibition at 20 µg/disc (Saccharomyces cerevisiae [2]) was 0 mm. The GI50 (A549) was 1.38 µM, the LC50 (A549) was 6.92 µM and the TGI (A549; read-out: pTGI (converted)) was 3.09 µM. For the same compound, the GI50 (Malme-3M) was 2.09 µM, the LC50 (Malme-3M) was 7.08 µM and the TGI (Malme-3M; read-out: pTGI (converted)) was 3.8 µM. It also gave a GI50 (SF-268) of 1.86 µM, an LC50 (SF-268) of 5.75 µM and a TGI (SF-268; read-out: pTGI (converted)) of 3.24 µM. The pIC50 (HUVEC) was 4.46, the GI50 (MOLT-4) was 1.38 µM and the LC50 (MOLT-4) was > 100 µM. The TGI (MOLT-4; read-out: pTGI (converted)) was 4.9 µM, the GI50 (NCI-H226) was 2.24 µM and the CC50 (NCI-H226; read-out: pLC50 (the source's name) (converted)) was 8.71 µM. It also gave a TGI (NCI-H226; read-out: pTGI (converted)) of 4.37 µM, a GI50 (SF-539) of 1.7 µM and an LC50 (SF-539) of 5.62 µM. The TGI (SF-539; read-out: pTGI (converted)) was 3.09 µM, the GI50 (RXF 393) was 2.69 µM and the LC50 (RXF 393) was 6.46 µM. The TGI (RXF 393; read-out: pTGI (converted)) was 4.17 µM, the zone of inhibition at 20 µg/disc (Saccharomyces cerevisiae [3]) was 0 mm and the zone of inhibition at 20 µg/disc (Saccharomyces cerevisiae [4]) was 11 mm. The GI50 (CAKI-1) was 1.82 µM, the LC50 (CAKI-1) was 6.03 µM and the TGI (CAKI-1; read-out: pTGI (converted)) was 3.31 µM. The GI50 (KM12) was 1.51 µM, the LC50 (KM12) was 5.5 µM and the TGI (KM12; read-out: pTGI (converted)) was 2.88 µM. The zone of inhibition at 20 µg/disc (Saccharomyces cerevisiae [5]) was 0 mm, the GI50 (HOP-92) was 1.86 µM and the LC50 (50% lethal concentration) (HOP-92) was 5.89 µM. For the same compound, the TGI (HOP-92; read-out: pTGI (converted)) was 3.31 µM, the GI50 (PC-3) was 1.23 µM and the LC50 (PC-3) was 5.37 µM. For the same compound, the TGI (PC-3; read-out: pTGI (converted)) was 2.57 µM, the GI50 (HCC 2998) was 2 µM and the LC50 (HCC 2998) was 6.17 µM. The TGI (HCC 2998; read-out: pTGI (converted)) was 3.47 µM, the zone of inhibition at 20 µg/disc (Saccharomyces cerevisiae [6]) was 0 mm and the GI50 (NCI-H522) was 2 µM. It also gave an LC50 (NCI-H522) of 6.03 µM, a TGI (NCI-H522; read-out: pTGI (converted)) of 3.47 µM and a GI50 (ACHN) of 1.66 µM. The LC50 (ACHN) was 5.75 µM, the TGI (ACHN; read-out: pTGI (converted)) was 3.09 µM and the zone of inhibition at 20 µg/disc (Saccharomyces cerevisiae [7]) was 0 mm. The GI50 (NCI-H460) was 0.457 µM, the LC50 (NCI-H460) was 5.37 µM and the TGI (NCI-H460; read-out: pTGI (converted)) was 1.62 µM. For the same compound, the GI50 (OVCAR-8) was 1.82 µM, the LC50 (OVCAR-8) was 6.17 µM and the TGI (OVCAR-8; read-out: pTGI (converted)) was 3.39 µM. For the same compound, the GI50 (MCF7) was 1.62 µM, the LC50 (MCF7) was 7.08 µM and the TGI (MCF7; read-out: pTGI (converted)) was 3.39 µM.
